Drawing on ChEMBL document CHEMBL1148977, “Inhibitory effects of bufadienolides on interleukin-6 in MH-60 cells” (J Nat Prod, 2004), this text covers IC50 for 25 compounds.

In general, pIC50 refers to the IC50 on a negative log10 scale, so that one unit is a factor of ten.

pIC50: −log10 of the molar value. Bounds are passed on as bounds.

One assay has as its system MH60. Put plainly: Growth inhibition of IL6-dependent mouse MH60 cells after 72 hrs by MTT assay in presence of human recombinant IL6. The format is functional, cell-based. The following applies: MH60, 72 h. The method in brief:
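IL-6-dependent MH-60 mouse B-cell/myeloma hybridoma kept in RPMI 1640 + 10% FCS containing 0.5 ng/mL recombinant human IL-6. 0.5 × 10^4 cells/well in rhIL-6 medium pre-incubated 24 h at 37 °C, 5% CO2, then treated 72 h with graded compound concentrations. Growth by MTT; mean with standard errors of 3–4 experiments.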
Regarding `CC(=O)O[C@H]1CC[C@@]2(C)[C@H](CC[C@@H]3[C@@H]2CC[C@]2(C)[C@@H](c4ccc(=O)oc4)C[C@H]4O[C@]342)C1`, the pIC50 was less than 4.23.

On to `CC(C)(C)C(=O)O[C@H]1CC[C@@]2(C)[C@H](CC[C@@H]3[C@@H]2CC[C@]2(C)[C@@H]([C@@]45C=CC(=O)O[C@@H]4O5)C[C@H]4O[C@]342)C1`, for which the pIC50 was 4.74.

In the case of `C[C@]12CCC(=O)C[C@H]1CC[C@@H]1[C@@H]2CC[C@]2(C)[C@@H](c3ccc(=O)oc3)C[C@H]3O[C@]132`, the pIC50 was 5.62.

As for `CC(C)(C)C(=O)O[C@H]1CC[C@@]2(C)[C@H](CC[C@@H]3[C@@H]2CC[C@]2(C)[C@@H]([C@]45C=CC(=O)O[C@H]4O5)C[C@H]4O[C@]342)C1`, the pIC50 was 5.17.

For `CCCCC(=O)O[C@H]1CC[C@@]2(C)[C@H](CC[C@@H]3[C@@H]2CC[C@]2(C)[C@@H]([C@@]45C=CC(=O)O[C@@H]4O5)C[C@H]4O[C@]342)C1`, the pIC50 is 5.19.

Take `C[C@]12CC[C@H](OC=O)C[C@H]1CC[C@@H]1[C@@H]2CC[C@]2(C)[C@@H]([C@]34C=CC(=O)O[C@H]3O4)C[C@H]3O[C@]132`: the pIC50 was 5.05.

Take `C[C@]12CC[C@H](OC=O)C[C@H]1CC[C@@H]1[C@@H]2CC[C@]2(C)[C@@H]([C@@]34C=CC(=O)O[C@@H]3O4)C[C@H]3O[C@]132`: the pIC50 is 5.25.

As for `C[C@]12CC[C@H](O)C[C@H]1CC[C@@H]1[C@@H]2CC[C@]2(C)[C@@H]([C@@]34C=CC(=O)O[C@@H]3O4)C[C@H]3O[C@]132`, the pIC50 was 4.74.

In the case of `CC(=O)O[C@@H]1[C@H]2O[C@]23[C@@H]2CC[C@@H]4C[C@@H](O)CC[C@]4(C)[C@H]2CC[C@]3(C)[C@H]1[C@@]12C=CC(=O)O[C@@H]1O2`, the pIC50 was less than 4.27.

Regarding `C[C@]12CCC(=O)C[C@H]1CC[C@@H]1[C@@H]2CC[C@]2(C)[C@@H]([C@@]34C=CC(=O)O[C@@H]3O4)C[C@H]3O[C@]132`, the pIC50 was 5.89.

As to `C[C@]12CCC(=O)C[C@H]1CC[C@@H]1[C@@H]2CC[C@]2(C)[C@@H]([C@]34C=CC(=O)O[C@H]3O4)C[C@H]3O[C@]132`, the negative-log IC50 (pIC50) is 5.37.

Regarding `CCCC(=O)O[C@H]1CC[C@@]2(C)[C@H](CC[C@@H]3[C@@H]2CC[C@]2(C)[C@@H]([C@@]45C=CC(=O)O[C@@H]4O5)C[C@H]4O[C@]342)C1`, the negative logarithm of the IC50 (pIC50) is 5.70.

Regarding `CCCC(=O)O[C@H]1CC[C@@]2(C)[C@H](CC[C@@H]3[C@@H]2CC[C@]2(C)[C@@H]([C@]45C=CC(=O)O[C@H]4O5)C[C@H]4O[C@]342)C1`, the pIC50 was 5.03.

In the case of `C[C@]12CC[C@H](OC=O)C[C@H]1CC[C@@H]1[C@@H]2CC[C@]2(C)[C@@H](c3ccc(=O)oc3)C[C@H]3O[C@]132`, the pIC50 is less than 4.22.

In the case of `CC(=O)O[C@H]1CC[C@@]2(C)[C@H](CC[C@@H]3[C@@H]2CC[C@]2(C)[C@@H]([C@]45C=CC(=O)O[C@H]4O5)C[C@H]4O[C@]342)C1`, the pIC50 is 5.28.

Turning to `CCCCC(=O)O[C@H]1CC[C@@]2(C)[C@H](CC[C@@H]3[C@@H]2CC[C@]2(C)[C@@H]([C@]45C=CC(=O)O[C@H]4O5)C[C@H]4O[C@]342)C1`, the pIC50 is 4.94.

In the case of `C[C@]12CC[C@H](O)C[C@H]1CC[C@@H]1[C@@H]2CC[C@]2(C)[C@@H]([C@@]34C=CC(=O)O[C@@H]3O4)CC[C@]12O`, the pIC50 is less than 4.21.

On to `C[C@]12CC[C@H](O)C[C@H]1CC[C@@H]1[C@@H]2CC[C@]2(C)[C@@H]([C@]34C=CC(=O)O[C@H]3O4)CC[C@]12O`, for which the pIC50 is less than 4.21.

Regarding `CC(=O)O[C@H]1CC[C@@]2(C)[C@H](CC[C@@H]3[C@@H]2CC[C@]2(C)[C@@H]([C@@]45C=CC(=O)O[C@@H]4O5)C[C@H]4O[C@]342)C1`, the pIC50 was 4.84.

Turning to `CC(=O)O[C@@H]1[C@H]2O[C@]23[C@@H]2CC[C@@H]4C[C@@H](O)CC[C@]4(C)[C@H]2CC[C@]3(C)[C@H]1[C@]12C=CC(=O)O[C@H]1O2`, the pIC50 is less than 4.27.

In the case of `C[C@]12CC[C@H](O)C[C@H]1CC[C@@H]1[C@@H]2CC[C@]2(C)[C@@H]([C@]34C=CC(=O)O[C@H]3O4)C[C@H]3O[C@]132`, the pIC50 was 4.61.

For `C[C@]12CC[C@H](O)C[C@H]1CC[C@@H]1[C@@H]2CC[C@]2(C)[C@@H](c3ccc(=O)oc3)CC[C@]12O` [BUFALIN], the negative-log IC50 (pIC50) is 4.50.

Regarding `C[C@]12CC[C@H](O)C[C@H]1CC[C@@H]1[C@@H]2CC[C@]2(C)[C@@H](c3ccc(=O)oc3)C[C@H]3O[C@]132` [BUFOGENIN], the pIC50 was 4.64.

Take `CC(=O)O[C@H]1C[C@]2(O)[C@@H]3CC[C@@H]4C[C@@H](O)CC[C@]4(C)[C@H]3CC[C@]2(C)[C@H]1c1ccc(=O)oc1` [BUFOTALIN]: the pIC50 was less than 4.25.

On to `CC(=O)O[C@H]1[C@H]2O[C@]23[C@@H]2CC[C@@H]4C[C@@H](O)CC[C@]4(C)[C@H]2CC[C@]3(C)[C@H]1c1ccc(=O)oc1` [CINOBUFAGIN], for which the negative-log IC50 (pIC50) was less than 4.25.

In the next assay the test system is MH60. The assay can be described thus: Growth inhibition of IL-6-independent mouse MH60 cells after 72 hrs by MTT assay. The format is functional, cell-based. As to conditions: MH60, 72 h. The method in brief:
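Mouse B-cell/myeloma hybridoma MH-60 subline adapted to grow without IL-6 (rhIL-6 withdrawn gradually), kept in RPMI 1640 + 10% FCS with no rhIL-6. 0.5 × 10^4 cells/well pre-incubated 24 h at 37 °C, 5% CO2, then exposed 72 h to graded compound concentrations. MTT read-out; mean with standard errors of 3–4 experiments.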
A general note: Formazan colour is commonly taken as a measure of viable cells.
`CC(=O)O[C@H]1CC[C@@]2(C)[C@H](CC[C@@H]3[C@@H]2CC[C@]2(C)[C@@H](c4ccc(=O)oc4)C[C@H]4O[C@]342)C1` had a pIC50 of less than 4.23.

Regarding `CC(C)(C)C(=O)O[C@H]1CC[C@@]2(C)[C@H](CC[C@@H]3[C@@H]2CC[C@]2(C)[C@@H]([C@@]45C=CC(=O)O[C@@H]4O5)C[C@H]4O[C@]342)C1`, the pIC50 is 4.47.

The compound `C[C@]12CCC(=O)C[C@H]1CC[C@@H]1[C@@H]2CC[C@]2(C)[C@@H](c3ccc(=O)oc3)C[C@H]3O[C@]132` showed a pIC50 of 5.08.

With `CC(C)(C)C(=O)O[C@H]1CC[C@@]2(C)[C@H](CC[C@@H]3[C@@H]2CC[C@]2(C)[C@@H]([C@]45C=CC(=O)O[C@H]4O5)C[C@H]4O[C@]342)C1`, the pIC50 was less than 4.27.

In turn, `CCCCC(=O)O[C@H]1CC[C@@]2(C)[C@H](CC[C@@H]3[C@@H]2CC[C@]2(C)[C@@H]([C@@]45C=CC(=O)O[C@@H]4O5)C[C@H]4O[C@]342)C1` showed a pIC50 of 4.72.

`C[C@]12CC[C@H](OC=O)C[C@H]1CC[C@@H]1[C@@H]2CC[C@]2(C)[C@@H]([C@]34C=CC(=O)O[C@H]3O4)C[C@H]3O[C@]132` gave a pIC50 of less than 4.23.

Regarding `C[C@]12CC[C@H](OC=O)C[C@H]1CC[C@@H]1[C@@H]2CC[C@]2(C)[C@@H]([C@@]34C=CC(=O)O[C@@H]3O4)C[C@H]3O[C@]132`, the pIC50 was 4.89.

With `C[C@]12CC[C@H](O)C[C@H]1CC[C@@H]1[C@@H]2CC[C@]2(C)[C@@H]([C@@]34C=CC(=O)O[C@@H]3O4)C[C@H]3O[C@]132`, the pIC50 was 4.35.

Compound `CC(=O)O[C@@H]1[C@H]2O[C@]23[C@@H]2CC[C@@H]4C[C@@H](O)CC[C@]4(C)[C@H]2CC[C@]3(C)[C@H]1[C@@]12C=CC(=O)O[C@@H]1O2` showed a pIC50 of less than 4.27.

`C[C@]12CCC(=O)C[C@H]1CC[C@@H]1[C@@H]2CC[C@]2(C)[C@@H]([C@@]34C=CC(=O)O[C@@H]3O4)C[C@H]3O[C@]132` showed a negative-log IC50 (pIC50) of 5.37.

As for `C[C@]12CCC(=O)C[C@H]1CC[C@@H]1[C@@H]2CC[C@]2(C)[C@@H]([C@]34C=CC(=O)O[C@H]3O4)C[C@H]3O[C@]132`, the pIC50 is 5.08.

The compound `CCCC(=O)O[C@H]1CC[C@@]2(C)[C@H](CC[C@@H]3[C@@H]2CC[C@]2(C)[C@@H]([C@@]45C=CC(=O)O[C@@H]4O5)C[C@H]4O[C@]342)C1` showed a pIC50 of 4.76.

In turn, `CCCC(=O)O[C@H]1CC[C@@]2(C)[C@H](CC[C@@H]3[C@@H]2CC[C@]2(C)[C@@H]([C@]45C=CC(=O)O[C@H]4O5)C[C@H]4O[C@]342)C1` showed a pIC50 of less than 4.26.

Compound `C[C@]12CC[C@H](OC=O)C[C@H]1CC[C@@H]1[C@@H]2CC[C@]2(C)[C@@H](c3ccc(=O)oc3)C[C@H]3O[C@]132` showed a pIC50 of less than 4.22.

`CC(=O)O[C@H]1CC[C@@]2(C)[C@H](CC[C@@H]3[C@@H]2CC[C@]2(C)[C@@H]([C@]45C=CC(=O)O[C@H]4O5)C[C@H]4O[C@]342)C1` showed a negative-log IC50 (pIC50) of less than 4.25.

Regarding `CCCCC(=O)O[C@H]1CC[C@@]2(C)[C@H](CC[C@@H]3[C@@H]2CC[C@]2(C)[C@@H]([C@]45C=CC(=O)O[C@H]4O5)C[C@H]4O[C@]342)C1`, the pIC50 is less than 4.27.

In turn, `C[C@]12CC[C@H](O)C[C@H]1CC[C@@H]1[C@@H]2CC[C@]2(C)[C@@H]([C@@]34C=CC(=O)O[C@@H]3O4)CC[C@]12O` showed a pIC50 of less than 4.21.

In the case of `C[C@]12CC[C@H](O)C[C@H]1CC[C@@H]1[C@@H]2CC[C@]2(C)[C@@H]([C@]34C=CC(=O)O[C@H]3O4)CC[C@]12O`, the pIC50 was less than 4.21.

`CC(=O)O[C@H]1CC[C@@]2(C)[C@H](CC[C@@H]3[C@@H]2CC[C@]2(C)[C@@H]([C@@]45C=CC(=O)O[C@@H]4O5)C[C@H]4O[C@]342)C1` showed a pIC50 of 4.66.

`CC(=O)O[C@@H]1[C@H]2O[C@]23[C@@H]2CC[C@@H]4C[C@@H](O)CC[C@]4(C)[C@H]2CC[C@]3(C)[C@H]1[C@]12C=CC(=O)O[C@H]1O2` had a pIC50 of less than 4.27.

The compound `C[C@]12CC[C@H](O)C[C@H]1CC[C@@H]1[C@@H]2CC[C@]2(C)[C@@H]([C@]34C=CC(=O)O[C@H]3O4)C[C@H]3O[C@]132` showed a pIC50 of less than 4.20.

Compound `C[C@]12CC[C@H](O)C[C@H]1CC[C@@H]1[C@@H]2CC[C@]2(C)[C@@H](c3ccc(=O)oc3)CC[C@]12O` [BUFALIN] gave a pIC50 of less than 4.19.

For `C[C@]12CC[C@H](O)C[C@H]1CC[C@@H]1[C@@H]2CC[C@]2(C)[C@@H](c3ccc(=O)oc3)C[C@H]3O[C@]132` [BUFOGENIN], the pIC50 was less than 4.19.

`CC(=O)O[C@H]1C[C@]2(O)[C@@H]3CC[C@@H]4C[C@@H](O)CC[C@]4(C)[C@H]3CC[C@]2(C)[C@H]1c1ccc(=O)oc1` [BUFOTALIN] gave a pIC50 of less than 4.25.

Take `CC(=O)O[C@H]1[C@H]2O[C@]23[C@@H]2CC[C@@H]4C[C@@H](O)CC[C@]4(C)[C@H]2CC[C@]3(C)[C@H]1c1ccc(=O)oc1` [CINOBUFAGIN]: the pIC50 was less than 4.25.
